The source of these data is ChEMBL document CHEMBL1133760, “4-(3-Chloro-4-methoxybenzyl)aminophthalazines: synthesis and inhibitory activity toward phosphodiesterase 5” (J Med Chem, 2000).

Counter-ions that a name gives are not always drawn.

The target in series [1] is T1, PDE II (Sus scrofa, UniProt F1SUV3). The experiment in a line: Inhibition of phosphodiesterase 2 (PDE2) from porcine adrenal.
The target in series [2] is T2, Phosphodiesterase 3A (Sus scrofa, UniProt Q9XSW7).
T2 sequence (Q9XSW7 whole entry): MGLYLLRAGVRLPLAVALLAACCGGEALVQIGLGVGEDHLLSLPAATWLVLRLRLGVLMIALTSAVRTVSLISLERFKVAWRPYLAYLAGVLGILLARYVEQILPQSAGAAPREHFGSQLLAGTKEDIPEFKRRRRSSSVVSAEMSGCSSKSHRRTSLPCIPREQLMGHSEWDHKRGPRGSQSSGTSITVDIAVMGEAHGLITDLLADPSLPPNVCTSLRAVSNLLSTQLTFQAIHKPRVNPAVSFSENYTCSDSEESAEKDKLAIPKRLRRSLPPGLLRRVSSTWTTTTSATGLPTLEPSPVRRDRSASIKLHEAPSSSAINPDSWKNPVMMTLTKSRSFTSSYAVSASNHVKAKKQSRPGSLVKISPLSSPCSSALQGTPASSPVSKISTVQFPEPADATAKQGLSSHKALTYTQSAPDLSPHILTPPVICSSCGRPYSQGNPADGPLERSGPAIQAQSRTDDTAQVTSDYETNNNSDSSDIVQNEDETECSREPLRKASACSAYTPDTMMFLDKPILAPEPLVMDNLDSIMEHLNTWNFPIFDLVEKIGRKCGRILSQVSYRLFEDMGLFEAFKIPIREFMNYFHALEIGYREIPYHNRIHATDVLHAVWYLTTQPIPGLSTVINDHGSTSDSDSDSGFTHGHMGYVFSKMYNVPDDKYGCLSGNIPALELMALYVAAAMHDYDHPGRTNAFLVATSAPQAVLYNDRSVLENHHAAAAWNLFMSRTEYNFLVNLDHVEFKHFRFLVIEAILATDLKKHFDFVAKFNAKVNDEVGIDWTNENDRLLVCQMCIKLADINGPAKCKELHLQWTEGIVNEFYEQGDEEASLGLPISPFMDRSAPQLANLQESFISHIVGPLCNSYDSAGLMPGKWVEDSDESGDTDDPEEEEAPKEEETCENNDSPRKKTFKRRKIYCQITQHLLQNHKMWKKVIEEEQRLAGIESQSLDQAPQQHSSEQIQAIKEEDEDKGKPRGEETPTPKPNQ
The series is described as follows: Inhibition of phosphodiesterase 3 (PDE3) from porcine platelets. A digest of the protocol: (§1)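 Two-step radioisotopic PDE activity assay (modified) with 1 µM [3H]cGMP as substrate. Enzymes were isolated from porcine tissues, and PDE5 was purified by DEAE-Toyopearl 650S chromatography. Inhibitors were diluted from DMSO into assay buffer over 10^-10 to 10^-6 M, with 1% (v/v) DMSO final. IC50 came from log concentration-inhibition curves (at least four points), as the mean of three experiments.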

Series [3] is described as follows: Inhibition of phosphodiesterase 1 (PDE1) from porcine adrenal tissue. It counts as tissue-based, Sus scrofa. The note with it: in the assay text read “porcine aorta” for “porcine adrenal tissue”. The procedure, abridged:
as §1

Series [4] addresses T3, Phosphodiesterase 4A (Sus scrofa, UniProt O77823).
T3 sequence (O77823 whole entry): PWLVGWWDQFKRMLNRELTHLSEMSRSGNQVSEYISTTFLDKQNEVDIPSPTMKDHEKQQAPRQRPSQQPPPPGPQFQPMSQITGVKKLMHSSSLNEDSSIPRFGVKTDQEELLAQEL
The experiment in a line: Inhibition of phosphodiesterase 4 (PDE4) from porcine liver. The procedure, abridged:
as §1

The species entered for a further series is Sus scrofa. The series is described as follows: Vasorelaxant effect was evaluated on isolated porcine coronary arteries precontracted with PGF-2 alpha. The format is functional. The procedure, abridged: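 Endothelium-intact porcine coronary artery strips were held in Krebs-Henseleit (37 °C, pH 7.4, 95% O2-5% CO2) at 1 g resting tension. Endothelium was verified by 10^-8 M bradykinin relaxation after 50 mM KCl contraction. Strips were contracted with 10^-5 M PGF2α, then given cumulative compound additions. Relaxation was expressed as % of the PGF2α contraction. EC50 came from log concentration curves, as the mean of two experiments.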

In series [5] the target is T3, Phosphodiesterase 4A. The series is described as follows: Inhibition of phosphodiesterase 4 (PDE4) from porcine liver, range 10.4-16.3. A digest of the protocol: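 PDE4 isolated from porcine liver; activity measured by a modified two-step radioisotopic assay. Compounds dissolved in DMSO and diluted in assay buffer to 10^-10 to 10^-6 M, with 1% (v/v) final DMSO. IC50 taken from logarithmic concentration-inhibition curves of at least four points, as the mean of three experiments.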

Series [6] in a line: Inhibition of phosphodiesterase 1 (PDE1) from porcine adrenal tissue, range 26.5-36.7. More on the design: species or system Sus scrofa. The note with it: in the assay text read “porcine aorta” for “porcine adrenal tissue”. The procedure, abridged: as §1
Series [7] addresses T2, Phosphodiesterase 3A. The experiment in a line: Inhibition of phosphodiesterase 3 (PDE3) from porcine platelets, range 31.8-60.7.
The nature of series [8]: Inhibition of phosphodiesterase 1 (PDE1) from porcine adrenal tissue, range 51.1-108. More on the design: species or system Sus scrofa. To be noted: in the assay text read “porcine aorta” for “porcine adrenal tissue”. The procedure, abridged:
as §1

The nature of series [9]: Pharmacokinetic parameter, t1/2 after 0.3 mg/kg iv administration in rats. To be noted: rat, in vivo. Also noted: dose 0.3 mg/kg, route intravenous. The format is ADME, organism-based. The procedure, abridged: (§2)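 Rats received a 0.3 mg/kg dose intravenously or orally, with n = 4 per route. Plasma pharmacokinetic parameters were then derived.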
Series [10] concerns the target T1, PDE II. The experiment in a line: Inhibition of phosphodiesterase 2 (PDE2) from porcine platelets, range 0.841-1.15. The note with it: in the assay text read “porcine adrenal” for “porcine platelets”. A digest of the protocol: as §1
Series [11] is described as follows: Pharmacokinetic parameter, AUC (area under curve) after 0.3 mg/kg iv administration in rats. Also noted: dose 0.3 mg/kg, route intravenous. To be noted: rat, in vivo. The format is ADME, organism-based. A digest of the protocol: as §2
A short description of series [12]: Pharmacokinetic parameter, tmax after 0.3 mg/kg po administration in rats. It counts as ADME, organism-based. More on the design: dose 0.3 mg/kg, route oral. To be noted: rat, in vivo. A digest of the protocol: as §2
Series [13] addresses T3, Phosphodiesterase 4A. The series is described as follows: Inhibition of phosphodiesterase 4 (PDE4) from porcine liver, range 1.01-1.36. The procedure, abridged: as §1
A short description of series [14]: Pharmacokinetic parameter, AUC (area under curve) after 0.3 mg/kg po administration in rats. It counts as ADME, organism-based. More on the design: dose 0.3 mg/kg, route oral. The note with it: rat, in vivo. A digest of the protocol:
as §2

A short description of series [15]: Pharmacokinetic parameter, Bioavailability (F) after 0.3 mg/kg po administration in rats. It counts as ADME, organism-based. The note with it: rat, in vivo, read-out: BA. A digest of the protocol:
as §2

Series [16] can be described thus: Inhibition of phosphodiesterase 1 (PDE1) from porcine adrenal tissue, range 20.0-34.4. More on the design: species or system Sus scrofa. The note with it: in the assay text read “porcine aorta” for “porcine adrenal tissue”. The procedure, abridged: as §1
The nature of series [17]: Pharmacokinetic parameter, Cmax (plasma conc.) after 0.3 mg/kg po administration in rats. More on the design: dose 0.3 mg/kg, route oral. The note with it: rat. It counts as ADME, organism-based. The procedure, abridged:
as §2

The target in series [18] is T2, Phosphodiesterase 3A. The series is described as follows: Inhibition of phosphodiesterase 3 (PDE3) from porcine platelets, range 11.4-26.9. The procedure, abridged:
as §1

In general, IC50 refers to the concentration that inhibits the measured activity by half. On to `COc1ccc(C2CNC(=O)C2)cc1OC1CCCC1` (stereo not drawn) [ROLIPRAM], for which the IC50 at PDE II [1] was above 100 µM; on Phosphodiesterase 3A [2], above 100 µM; in series [3], above 100 µM; against Phosphodiesterase 4A [4], 3.63 µM. What is called EC50 is the concentration giving half of the maximal effect. The compound `COc1ccc(CNc2nnc(N3CCC(OC)CC3)c3ccc(C#N)cc23)cc1Cl` returned an EC50 in the series filed under Sus scrofa of 0.1 µM. Same read-out and setting: the figure for `COc1ccc(CNc2nnc(N3CCC(O)CC3)c3ccc(C(F)(F)F)cc23)cc1Cl` is 0.12 µM; for `COc1ccc(CNc2nnc(N3CCC(=O)CC3)c3ccc(C#N)cc23)cc1Cl` it is 0.013 µM; for `COc1ccc(CNc2nnc(N3CCNCC3)c3ccc(C#N)cc23)cc1Cl` it is 0.87 µM.

`COc1ccc(CNc2nnc(N3CCC(O)CC3)c3ccc([N+](=O)[O-])cc23)cc1Cl` came in with an EC50 in the series listed under Sus scrofa of 0.03 µM. Same read-out and setting: with `COc1ccc(CNc2nnc(N3CC[S+]([O-])CC3)c3ccc(C#N)cc23)cc1Cl` the figure was 0.05 µM; with `COc1ccc(CNc2nnc(N3CCN(CCO)CC3)c3ccc(C#N)cc23)cc1Cl`, 0.1 µM; with `COc1ccc(CNc2nnc(N3CCN(C)CC3)c3ccc(C#N)cc23)cc1Cl`, 0.32 µM.

As for `Cc1[nH]c(=O)c(C#N)cc1-c1ccncc1` [MILRINONE], the figures for the IC50 (against Phosphodiesterase 4A [5]; in [3]) were 13 µM and above 100 µM, respectively.

For `COc1ccc(CNc2nnc(N3CCCCC3)c3ccc(C#N)cc23)cc1Cl`, in the series filed under Sus scrofa, it took 0.039 µM to reach a half-maximal effect (EC50). Same read-out and setting: with `CCCc1nn(C)c2c(=O)[nH]c(-c3cc(S(=O)(=O)N4CCN(C)CC4)ccc3OCC)nc12` [SILDENAFIL CITRATE] the figure was 0.038 µM; with `COc1ccc(CNc2nnc(N3CCC(CCO)CC3)c3ccc(C#N)cc23)cc1Cl`, 0.03 µM; with `COc1ccc(CNc2nnc(N3CCC(O)CC3)c3ccc(Cl)cc23)cc1Cl`, 0.78 µM.

In the series listed under Sus scrofa, `COc1ccc(CNc2nnc(N3CCC(C)(O)CC3)c3ccc(C#N)cc23)cc1Cl` showed an EC50 of 0.13 µM.

On to `CCCOc1ccccc1-c1nc2[nH]nnc2c(=O)[nH]1` [ZAPRINAST], for which the IC50 on Phosphodiesterase 3A [2] is above 100 µM; in series [6] it was 31.2 µM; at Phosphodiesterase 4A [4], above 100 µM. With `OCCN(CCO)c1nc(N2CCCCC2)c2nc(N(CCO)CCO)nc(N3CCCCC3)c2n1` [DIPYRIDAMOLE], the figures for the IC50 (against Phosphodiesterase 3A [7]; in series [8]) were 44 µM and 74.5 µM, respectively. As to `COc1ccc(CNc2nnc(N3CCC(C(=O)O)CC3)c3ccc(C#N)cc23)cc1Cl`, the concentration giving a half-maximal response (EC50) in the series listed under Sus scrofa was found to be 0.17 µM. Same read-out and setting: the figure for `COc1ccc(CNc2nnc(N3CCC(CO)CC3)c3ccc(C#N)cc23)cc1Cl` is 0.019 µM; for `COc1ccc(CNc2nnc(N3CC=CCC3)c3ccc(C#N)cc23)cc1Cl` it is 0.13 µM. A word on the half-life: it is the time needed for the level to fall by half in the phase considered. As a reminder, the AUC is concentration integrated over time. Low readings indicate less exposure, high ones more exposure. In general, Tmax refers to the time from dosing to the highest level. What is called Cmax is the maximum level reached in the sampled fluid or tissue. As for `COc1ccc(CNc2nnc(N3CCC(O)CC3)c3ccc(C#N)cc23)cc1Cl.Cl`, the half-life in [9] is 2.2 h. For the same compound, the IC50 was 0.984 µM on PDE II [10], 1.17 µM against Phosphodiesterase 4A [13], 26.2 µM in series [16] and 17.5 µM against Phosphodiesterase 3A [18]. For the same compound, the AUC was 166 ng·h/mL in series [11] and 32.4 ng·h/mL in [14]. Besides, the Tmax in series [12] was found to be 0.25 h. The same compound registered an EC50 in the series filed under Sus scrofa of 0.013 µM. Besides, in [15], the bioavailability came to 19.5%. In series [17], the highest concentration (Cmax) stood at 25.5 ng/mL.
